Test results taken from ChEMBL document CHEMBL1143725, “Alvaradoins E-N, antitumor and cytotoxic anthracenone C-glycosides from the leaves of Alvaradoa haitiensis” (J Nat Prod, 2007).
Activity calls are given as the source filed them. The calls are words filed in the database; no cut-off is given here.

What was measured:
[1] = test system: KB; test: Cytotoxicity against human KB cells; assay type: functional, cell-based
In short: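 Human oral epidermoid carcinoma (KB) cells were tested following previously established protocols. EC50 values were reported in μM as mean ± SEM from three separate experiments.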

[2] = test system: P388; test: Antitumor activity in P388 cells xenografted mouse at 0.4 mg/kg body weight, ip for 5 days/week relative to control; assay type: functional; conditions: route intraperitoneal
In short: (§1)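 Mice carried murine P388 lymphocytic leukemia cells implanted intraperitoneally. Treatment was given i.p. daily, 5 days per week. Activity was expressed as % T/C, treated versus control.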

[3] = test system: P388; test: Antitumor activity in iv dosed mouse implanted with P388 xenografts; assay type: functional, organism-based
In short: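 This was a P388 murine lymphocytic leukemia model in which both the leukemia cells and the treatment were delivered intravenously.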

[4] = test system: P388; test: Antitumor activity in P388 cells xenografted mouse at 0.2 mg/kg body weight, ip for 5 days/week relative to control; assay type: functional; conditions: route intraperitoneal; in short: as §1

SMILES | EC50 [1] [nM] | other results
CC(=O)O[C@H]1O[C@H]([C@@H]2c3cccc(O)c3C(=O)c3c(O)cc(C)cc32)[C@H](O)[C@@H](O)[C@H]1O [ALVARADOIN F] | 65 | Activity [2]: 115%; Activity [3]: inactive
CC(=O)O[C@H]1O[C@H]([C@@]2(O)c3cccc(O)c3C(=O)c3c(O)cc(C)cc32)[C@H](O)[C@@H](OC(=O)C=C(C)C)[C@H]1O [ALVARADOIN I] | 12500 | –
CC(C)=CC(=O)O[C@@H]1[C@@H](O)[C@@H]([C@H]2c3cccc(O)c3C(=O)c3c(O)cc(C)cc32)O[C@H](O)[C@@H]1O [ALVARADOIN M] | 380 | –
CC(=O)O[C@@H]1O[C@@H]([C@H]2c3cccc(O)c3C(=O)c3c(O)cc(C)cc32)[C@H](O)[C@@H](OC(=O)C=C(C)C)[C@H]1O [ALVARADOIN H] | 1070 | –
CC(=O)O[C@H]1O[C@H]([C@]2(O)c3cccc(O)c3C(=O)c3c(O)cc(C)cc32)[C@H](O)[C@@H](O)[C@H]1O [ALVARADOIN N] | 2940 | –
CC(=O)O[C@@H]1O[C@@H]([C@H]2c3cccc(O)c3C(=O)c3c(O)cc(C)cc32)[C@H](O)[C@@H](O)[C@H]1O [ALVARADOIN E] | 50 | Activity [4]: 125%; Activity [3]: inactive
CC(C)=CC(=O)O[C@@H]1[C@H](O)[C@@H](O)[C@@H]([C@H]2c3cccc(O)c3C(=O)c3c(O)cc(C)cc32)O[C@@H]1O [ALVARADOIN L] | 590 | –
CC(C)=CC(=O)O[C@@H]1[C@H](O)[C@@H](O)[C@@H]([C@@H]2c3cccc(O)c3C(=O)c3c(O)cc(C)cc32)O[C@@H]1O [ALVARADOIN K] | 270 | –
CC[C@@]1(O)C(=O)OCc2c1cc1n(c2=O)Cc2cc3ccccc3nc2-1 [CAMPTOTHECIN] | 3.6 | –
CC(=O)O[C@H]1O[C@H]([C@@H]2c3cccc(O)c3C(=O)c3c(O)cc(C)cc32)[C@H](O)[C@@H](OC(=O)C=C(C)C)[C@H]1O [ALVARADOIN G] | 650 | –
CC(=O)O[C@H]1O[C@H]([C@]2(O)c3cccc(O)c3C(=O)c3c(O)cc(C)cc32)[C@H](O)[C@@H](OC(=O)C=C(C)C)[C@H]1O [ALVARADOIN J] | 15900 | –
Cc1cc(O)c2c(c1)C(=O)c1cccc(O)c1C2=O [CHRYSOPHANOL] | > 20000 | –
